Calls of active or inactive are those of the source. The calls are words filed in the database; no cut-off is given here.
Legend:
Hepatitis C virus [1] = assay: Inhibition of subgenomic HCV RNA replication in Huh7 cells by cell-based replicon assay; format: functional, organism-based, Hepacivirus hominis; details: Huh-7
In short: (§1)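 Subgenomic HCV RNA replicon in Huh-7 cells. Replicon RNA was quantified by RT-PCR and normalized to cellular GAPDH mRNA. EC50 runs were done in duplicate on two separate weighings.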

[2] = Inhibition of HCV NS5B polymerase; set-up: species or system Hepacivirus hominis
In short: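 N-terminally tagged full-length NS5B construct; IC50 values are the mean of duplicate measurements on two separate weighings.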

[3] = Solubility in phosphate buffer at pH 7.2; format: physicochemical
In short: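 Solubility measured in phosphate buffer at pH 7.2.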

[4] = Distribution coefficient, log D at pH 7.2; format: physicochemical; details: octanol/water
In short: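 Shake-flask partitioning between octanol and 100 mM phosphate buffer, pH 7.2; reported as log D(oct/buffer).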

Enterovirus C = assay: Inhibition of poliovirus RNA-dependent RNA polymerase at 200 to 250 uM
Bos taurus = organism: Bos taurus; assay: Inhibition of calf thymus DNA-dependent RNA polymerase 2 at 200 to 250 uM
Hepatitis C virus [5] = assay: Inhibition of subgenomic HCV RNA replication in Huh7 cells at 74 uM by cell-based replicon assay; format: functional, Hepacivirus hominis; details: Huh-7; in short: as §1
[6] = Cytotoxicity against Huh7 cells; format: cell-based; details: human, huh-7
Hepatitis C virus [7] = assay: Inhibition of subgenomic HCV RNA replication in Huh7 cells at 3.4 uM by cell-based replicon assay; format: functional, Hepacivirus hominis; details: Huh-7; in short: as §1

Compound | EC50 (Hepatitis C virus [1]) | IC50 [2] | inhibition (Enterovirus C) | Activity (Bos taurus) | further results
O=C(N[C@@H](Cc1ccc(O)cc1)C(=O)Nc1cccnc1)c1ccc2c(c1)nc(-c1ccoc1)n2C1CCCCC1 | 6 µM | 3 µM | – | – | –
Cc1nc([C@H](Cc2c[nH]c3ccc(O)cc23)NC(=O)c2ccc3c(c2)nc(-c2ccoc2)n3C2CCCCC2)cs1 | 2.4 µM | 0.3 µM | < 50% | Active | solubility [3]: < 0.1 µg/mL; logD [4]: 4.6
CN(C)C(=O)[C@H](Cc1ccc(O)cc1)NC(=O)c1ccc2c(c1)nc(-c1ccoc1)n2C1CCCCC1 | – | 4.9 µM | – | – | –
O=C(N[C@@H](Cc1c[nH]c2ccc(O)cc12)c1cscn1)c1ccc2c(c1)nc(-c1ccoc1)n2C1CCCCC1 | 1.7 µM | 0.3 µM | < 50% | Active | logD [4]: 3.8
O=C(O)c1ccc2c(c1)nc(-c1ccoc1)n2C1CCCCC1 | – | 1.6 µM | – | – | –
NC(=O)[C@H](Cc1ccc(O)cc1)NC(=O)c1ccc2c(c1)nc(-c1ccoc1)n2C1CCCCC1 | 13 µM | 0.8 µM | – | – | logD [4]: 3.1
O=C(N[C@@H](Cc1ccc(O)cc1)C(=O)N1CCOCC1)c1ccc2c(c1)nc(-c1ccoc1)n2C1CCCCC1 | – | 9.5 µM | – | – | –
CN(C)CCCNC(=O)[C@H](Cc1ccc(O)cc1)NC(=O)c1ccc2c(c1)nc(-c1ccoc1)n2C1CCCCC1 | – | 1.9 µM | – | – | –
CN(C)c1nc([C@H](Cc2ccc(O)cc2)NC(=O)c2ccc3c(c2)nc(-c2ccoc2)n3C2CCCCC2)cs1 | 8.3 µM | 5.1 µM | < 50% | Active | –
CNc1nc([C@H](Cc2c[nH]c3ccc(O)cc23)NC(=O)c2ccc3c(c2)nc(-c2ccoc2)n3C2CCCCC2)cs1 | 3 µM | 0.5 µM | < 50% | Active | –
O=C(N[C@@H](Cc1ccc(O)cc1)C(=O)NCCN1CCOCC1)c1ccc2c(c1)nc(-c1ccoc1)n2C1CCCCC1 | > 13 µM | 3.2 µM | – | – | –
CN(C)CCNC(=O)[C@H](Cc1ccc(O)cc1)NC(=O)c1ccc2c(c1)nc(-c1ccoc1)n2C1CCCCC1 | – | 2.1 µM | – | – | –
Nc1nc([C@H](Cc2c[nH]c3ccc(O)cc23)NC(=O)c2ccc3c(c2)nc(-c2ccoc2)n3C2CCCCC2)cs1 | 5.7 µM | 0.19 µM | < 50% | Active | –
CNc1nc([C@H](Cc2ccc(O)cc2)NC(=O)c2ccc3c(c2)nc(-c2ccoc2)n3C2CCCCC2)cs1 | 7.1 µM | 2.8 µM | < 50% | Active | –
O=C(N[C@@H](Cc1ccc(O)cc1)C(=O)NCc1ccncc1)c1ccc2c(c1)nc(-c1ccoc1)n2C1CCCCC1 | > 9 µM | 3.7 µM | – | – | –
O=C(N[C@@H](Cc1c[nH]c2ccc(O)cc12)C(=O)O)c1ccc2c(c1)nc(-c1ccoc1)n2C1CCCCC1 | > 74 µM | 0.05 µM | – | – | inhibition at 74 µM (Hepatitis C virus [5]): 37%; solubility [3]: > 850 µg/mL; logD [4]: 0.45
O=C(N[C@@H](Cc1ccc(O)cc1)C(=O)NCc1cccnc1)c1ccc2c(c1)nc(-c1ccoc1)n2C1CCCCC1 | 16 µM | 2.6 µM | – | – | –

Compound | EC50 (Hepatitis C virus [1]) | IC50 [2] | inhibition (Enterovirus C) | Activity (Bos taurus) | further results
CN1CCN(C(=O)[C@H](Cc2ccc(O)cc2)NC(=O)c2ccc3c(c2)nc(-c2ccoc2)n3C2CCCCC2)CC1 | > 9 µM | 11 µM | – | – | –
CN(C)c1nc([C@H](Cc2c[nH]c3ccc(O)cc23)NC(=O)c2ccc3c(c2)nc(-c2ccoc2)n3C2CCCCC2)cs1 | 3.7 µM | 0.9 µM | < 50% | Active | –
COc1ccc(CCNC(=O)c2ccc3c(c2)nc(-c2ccccn2)n3C2CCCCC2)cc1OC | – | 12 µM | – | – | –
CC(C)[C@H](Cc1ccc(O)cc1)NC(=O)c1ccc2c(c1)nc(-c1ccoc1)n2C1CCCCC1 | 3.5 µM | 4.3 µM | – | – | logD [4]: 3.4
O=C(N[C@@H](Cc1ccc(O)cc1)C(=O)O)c1ccc2c(c1)nc(-c1ccoc1)n2C1CCCCC1 | 48 µM | 0.5 µM | – | – | Activity [6]: Not Active
Nc1nc([C@H](Cc2ccc(O)cc2)NC(=O)c2ccc3c(c2)nc(-c2ccoc2)n3C2CCCCC2)cs1 | – | 1.3 µM | < 50% | Active | –
CC(=O)Nc1nc([C@H](Cc2ccc(O)cc2)NC(=O)c2ccc3c(c2)nc(-c2ccoc2)n3C2CCCCC2)cs1 | 2.4 µM | 4.8 µM | < 50% | Active | –
O=C(N[C@@H](Cc1ccc(O)cc1)C(=O)NCc1ccccn1)c1ccc2c(c1)nc(-c1ccoc1)n2C1CCCCC1 | 10 µM | 2.7 µM | – | – | –
Cc1nc([C@H](Cc2ccc(O)cc2)NC(=O)c2ccc3c(c2)nc(-c2ccoc2)n3C2CCCCC2)cs1 | 7.4 µM | 3.3 µM | < 50% | Active | –
COC(=O)[C@H](Cc1c[nH]c2ccc(O)cc12)NC(=O)c1ccc2c(c1)nc(-c1ccoc1)n2C1CCCCC1 | – | 0.38 µM | – | – | Activity [6]: Toxic; inhibition at 3.4 µM (Hepatitis C virus [7]): 30%
O=C(N[C@@H](Cc1ccc(O)cc1)c1cscn1)c1ccc2c(c1)nc(-c1ccoc1)n2C1CCCCC1 | 4.3 µM | 6.6 µM | < 50% | Active | –
CC(=O)Nc1nc([C@H](Cc2ccc(O)cc2)NC(=O)c2ccc3c(c2)nc(-c2ccoc2)n3C2CCCCC2)c[nH]1 | – | 4.2 µM | < 50% | Active | –
CC(=O)Nc1nc([C@H](Cc2c[nH]c3ccc(O)cc23)NC(=O)c2ccc3c(c2)nc(-c2ccoc2)n3C2CCCCC2)cs1 | 5.8 µM | 0.55 µM | < 50% | Active | –
O=C(O)COc1ccc2[nH]cc(C[C@H](NC(=O)c3ccc4c(c3)nc(-c3ccoc3)n4C3CCCCC3)C(=O)O)c2c1 | 64 µM | 0.027 µM | – | – | solubility [3]: > 850 µg/mL; logD [4]: -1.6
NC(=O)[C@H](Cc1c[nH]c2ccc(O)cc12)NC(=O)c1ccc2c(c1)nc(-c1ccoc1)n2C1CCCCC1 | 8 µM | 0.22 µM | – | – | –
Cn1cc(C[C@H](NC(=O)c2ccc3c(c2)nc(-c2ccoc2)n3C2CCCCC2)c2csc(N)n2)c2cc(O)ccc21 | 3.4 µM | 0.9 µM | < 50% | Active | –

— ChEMBL document CHEMBL1149312, “Non-nucleoside benzimidazole-based allosteric inhibitors of the hepatitis C virus NS5B polymerase: inhibition of subgenomic hepatitis C virus RNA replicons in Huh-7 cells” (J Med Chem, 2004)
